Assay results from ChEMBL document CHEMBL1255443, “CEM-101 activity against Gram-positive organisms” (Antimicrob Agents Chemother, 2010).
Active and inactive are the calls of the source.

Tests used:
[1] = system: Staphylococcus epidermidis; assay: Antibacterial activity against Staphylococcus epidermidis 2777A assessed as bacteriostatic by time kill study
Staphylococcus aureus [2] = assay: Antibacterial activity against Staphylococcus aureus ATCC 29213 assessed as bactericidal at 8 times MIC in 24 hrs by time kill study; assay type: functional, organism-based
Method in brief: (§1)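 Time-kill assay following earlier published methods. Each agent tested at 2×, 4× and 8× its MIC for the strain. Viable colony counts taken at 0, 2, 4, 8 and 24 h. Bactericidal activity defined as a ≥3 log10 CFU/ml drop from the starting inoculum within 24 h.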

Streptococcus mitis [3] = assay: Antibacterial activity against Streptococcus mitis 112-1885A assessed as bactericidal at 8 times MIC in 24 hrs by time kill study; assay type: functional, organism-based
Method in brief: as §1

Streptococcus mitis [4] = assay: Antibacterial activity against Streptococcus mitis 112-1885A assessed as bactericidal at 2 times MIC in 24 hrs by time kill study; assay type: functional, organism-based
Method in brief: as §1

Streptococcus mitis [5] = assay: Antibacterial activity against Streptococcus mitis 112-1885A assessed as bactericidal at 4 times MIC in 24 hrs by time kill study; assay type: functional, organism-based
Method in brief: as §1

Streptococcus pneumoniae [6] = assay: Antibacterial activity against Streptococcus pneumoniae ATCC 49619 assessed as bactericidal at 4 times MIC in 24 hrs by time kill study; assay type: functional, organism-based
Method in brief: as §1

Streptococcus pneumoniae [7] = assay: Antibacterial activity against Streptococcus pneumoniae ATCC 49619 assessed as bactericidal at 8 times MIC in 24 hrs by time kill study; assay type: functional, organism-based
Method in brief: as §1

Streptococcus pyogenes [8] = assay: Antibacterial activity against Streptococcus pyogenes 117-1612A assessed as bactericidal at 8 times MIC in 24 hrs by time kill study; assay type: functional, organism-based
Method in brief: as §1

Streptococcus pneumoniae [9] = assay: Antibacterial activity against Streptococcus pneumoniae ATCC 49619 assessed as bactericidal at 2 times MIC in 24 hrs by time kill study; assay type: functional, organism-based
Method in brief: as §1

Staphylococcus aureus [10] = assay: Antibacterial activity against Staphylococcus aureus ATCC 29213 assessed as bactericidal at 4 times MIC in 24 hrs by time kill study; assay type: functional, organism-based
Method in brief: as §1

Enterococcus faecalis [11] = assay: Antimicrobial activity against Enterococcus faecalis ATCC 29212 after passaging with CEM-101 by broth microdilution method; assay type: functional
Method in brief: (§2)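 Multistep resistance selection by CLSI reference broth microdilution. The full content of the last well showing growth was resuspended in broth to a 0.5 McFarland standard, and 5 × 10^5 CFU/ml was used for the next MIC panel, repeated over 7 passage days. Reversion was checked by three consecutive drug-free agar passages, followed by a final broth microdilution MIC. A ≥8-fold MIC change from initial counted as significant resistance.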

Staphylococcus aureus [12] = assay: Antimicrobial activity against Staphylococcus aureus ATCC 29213 after passaging with CEM-101 by broth microdilution method; assay type: functional
Method in brief: as §2

Streptococcus pneumoniae [13] = assay: Antimicrobial activity against Streptococcus pneumoniae 063-1085A after passaging with CEM-101 by broth microdilution method; assay type: functional
Method in brief: as §2

Streptococcus pneumoniae [14] = assay: Antibacterial activity against Streptococcus pneumoniae 241B assessed as bacteriostatic by time kill study; assay type: functional, organism-based
Method in brief: as §1

Streptococcus pyogenes [15] = assay: Antimicrobial activity against Streptococcus pyogenes 117-1612A after passaging with CEM-101 by broth microdilution method; assay type: functional
Method in brief: as §2

Enterococcus faecalis [16] = assay: Antimicrobial activity against Enterococcus faecalis 067-6633A after passaging with CEM-101 by broth microdilution method; assay type: functional
Method in brief: as §2

Enterococcus faecium [17] = assay: Antimicrobial activity against Enterococcus faecium 086-15387A after passaging with CEM-101 by broth microdilution method; assay type: functional
Method in brief: as §2

Streptococcus pneumoniae [18] = assay: Antibacterial activity against Streptococcus pneumoniae ATCC 49619 assessed as log cell killing at 8 times MIC in 24 hrs by time kill study; assay type: functional
Method in brief: as §1

Streptococcus pneumoniae [19] = assay: Antimicrobial activity against Streptococcus pneumoniae 127-2273B after passaging with CEM-101 by broth microdilution method; assay type: functional
Method in brief: as §2

Moraxella catarrhalis = assay: Antimicrobial activity against Moraxella catarrhalis 117-10142A after passaging with CEM-101 by broth microdilution method; assay type: functional
Method in brief: as §2

Streptococcus pyogenes [20] = assay: Antibacterial activity against Streptococcus pyogenes assessed as log cell killing at 8 times MIC in 24 hrs by time kill study; assay type: functional
Method in brief: as §1

Streptococcus pneumoniae [21] = assay: Antimicrobial activity against Streptococcus pneumoniae ATCC 49619 after passaging with CEM-101 by broth microdilution method; assay type: functional
Method in brief: as §2

Enterococcus faecium [22] = assay: Antimicrobial activity against Enterococcus faecium 067- after passaging with CEM-101 by broth microdilution method; assay type: functional
Method in brief: as §2

Staphylococcus aureus [23] = assay: Antimicrobial activity against Staphylococcus aureus 024-11490A after passaging with CEM-101 by broth microdilution method; assay type: functional
Method in brief: as §2

[24] = system: Staphylococcus epidermidis; assay: Antibacterial activity against Staphylococcus epidermidis assessed as log cell killing at 8 times MIC in 24 hrs by time kill study; assay type: functional
Method in brief: as §1

Streptococcus pyogenes [25] = assay: Antibacterial activity against Streptococcus pyogenes 088-11708A assessed as bactericidal at 8 times MIC in 24 hrs by time kill study; assay type: functional, organism-based
Method in brief: as §1

Staphylococcus aureus [26] = assay: Antimicrobial activity against Staphylococcus aureus 117-472D after passaging with CEM-101 by broth microdilution method; assay type: functional
Method in brief: as §2

Streptococcus pyogenes [27] = assay: Antibacterial activity against Streptococcus pyogenes 088-11708A assessed as bactericidal at 4 times MIC in 24 hrs by time kill study; assay type: functional, organism-based
Method in brief: as §1

Staphylococcus aureus [28] = assay: Antibacterial activity against Staphylococcus aureus ATCC 29213 assessed as bactericidal at 2 times MIC in 24 hrs by time kill study; assay type: functional, organism-based
Method in brief: as §1

Streptococcus pyogenes [29] = assay: Antimicrobial activity against Streptococcus pyogenes 088-11708A after passaging with CEM-101 by broth microdilution method; assay type: functional
Method in brief: as §2

[30] = system: Staphylococcus epidermidis; assay: Antibacterial activity against Staphylococcus epidermidis 2777A assessed as bactericidal at 8 times MIC in 24 hrs by time kill study
[31] = system: Staphylococcus epidermidis; assay: Antimicrobial activity against Staphylococcus epidermidis 095-2777A by broth microdilution method
Enterococcus faecalis [32] = assay: Antibacterial activity against Enterococcus faecalis ATCC 29212 assessed as bacteriostatic by time kill study; assay type: functional, organism-based
Method in brief: as §1

[33] = system: Staphylococcus haemolyticus; assay: Antimicrobial activity against Staphylococcus haemolyticus 064-4090A after passaging with CEM-101 by broth microdilution method; assay type: functional
Method in brief: as §2

[34] = system: Staphylococcus epidermidis; assay: Antibacterial activity against Staphylococcus epidermidis 2777A assessed as bactericidal at 4 times MIC in 24 hrs by time kill study
Staphylococcus aureus [35] = assay: Antimicrobial activity against Staphylococcus aureus NRS384 after passaging with CEM-101 by broth microdilution method; assay type: functional
Method in brief: as §2

Haemophilus influenzae = assay: Antimicrobial activity against Haemophilus influenzae ATCC 49247 after passaging with CEM-101 by broth microdilution method; assay type: functional
Method in brief: as §2

Streptococcus mitis [36] = assay: Antimicrobial activity against Streptococcus mitis 051-4933A after passaging with CEM-101 by broth microdilution method; assay type: functional
Method in brief: as §2

Enterococcus faecalis [37] = assay: Antimicrobial activity against Enterococcus faecalis 061-6556A after passaging with CEM-101 by broth microdilution method; assay type: functional
Method in brief: as §2

Staphylococcus aureus [38] = assay: Antimicrobial activity against Staphylococcus aureus 004-573D after passaging with CEM-101 by broth microdilution method; assay type: functional
Method in brief: as §2

Staphylococcus aureus [39] = assay: Antibacterial activity against Staphylococcus aureus ATCC 29213 assessed as log cell killing at 8 times MIC in 24 hrs by time kill study; assay type: functional
Method in brief: as §1

[40] = system: Staphylococcus epidermidis; assay: Antibacterial activity against Staphylococcus epidermidis 2777A assessed as bactericidal at 2 times MIC in 24 hrs by time kill study
Staphylococcus aureus [41] = assay: Antimicrobial activity against Staphylococcus aureus 117-453D after passaging with CEM-101 by broth microdilution method; assay type: functional
Method in brief: as §2

Streptococcus pyogenes [42] = assay: Antibacterial activity against Streptococcus pyogenes 088-11708A assessed as bactericidal at 2 times MIC in 24 hrs by time kill study; assay type: functional, organism-based
Method in brief: as §1

Streptococcus mitis [43] = assay: Antimicrobial activity against Streptococcus mitis 112-1885A after passaging with CEM-101 by broth microdilution method; assay type: functional
Method in brief: as §2

Streptococcus pneumoniae [44] = assay: Antimicrobial activity against Streptococcus pneumoniae 075-241B after passaging with CEM-101 by broth microdilution method; assay type: functional
Method in brief: as §2

CC[C@H]1OC(=O)[C@H](C)C(=O)[C@H](C)[C@@H](O[C@@H]2O[C@H](C)C[C@H](N(C)C)[C@H]2O)[C@](C)(OC)C[C@@H](C)C(=O)[C@H](C)[C@H]2N(CCCCn3cnc(-c4cccnc4)c3)C(=O)O[C@]12C
active: Activity [1] | Activity (Staphylococcus aureus [2]) | Activity (Streptococcus mitis [3]) | Activity (Streptococcus mitis [4]) | Activity (Streptococcus mitis [5])

CC[C@H]1OC(=O)[C@H](C)[C@@H](O[C@H]2C[C@@](C)(OC)[C@@H](O)[C@H](C)O2)[C@H](C)[C@@H](O[C@@H]2O[C@H](C)C[C@H](N(C)C)[C@H]2O)[C@](C)(O)C[C@@H](C)C(=O)[C@H](C)[C@@H](O)[C@]1(C)O
active: Activity (Streptococcus pneumoniae [6]) | Activity (Staphylococcus aureus [2]) | Activity (Streptococcus pneumoniae [7]) | Activity (Streptococcus pyogenes [8]) | Activity (Streptococcus pneumoniae [9])

CC[C@H]1OC(=O)[C@H](C)[C@@H](O[C@H]2C[C@@](C)(OC)[C@@H](O)[C@H](C)O2)[C@H](C)[C@@H](O[C@@H]2O[C@H](C)C[C@H](N(C)C)[C@H]2O)[C@](C)(OC)C[C@@H](C)C(=O)[C@H](C)[C@@H](O)[C@]1(C)O [CLARITHROMYCIN]
Active: Activity (Staphylococcus aureus [2])

CC[C@H]1OC(=O)[C@@](C)(F)C(=O)[C@H](C)[C@@H](O[C@@H]2O[C@H](C)C[C@H](N(C)C)[C@H]2O)[C@](C)(OC)C[C@@H](C)C(=O)[C@H](C)[C@H]2N(CCCCn3cc(-c4cccc(N)c4)nn3)C(=O)O[C@]12C [SOLITHROMYCIN]
0.06 µg/mL: MIC (Staphylococcus aureus [12]) | MIC (Streptococcus pneumoniae [19]) | MIC (Enterococcus faecium [22]) | MIC (Streptococcus pyogenes [29]) | MIC (Enterococcus faecalis [37])
active: Activity (Staphylococcus aureus [10]) | Activity (Streptococcus pneumoniae [14]) | Activity (Staphylococcus aureus [2]) | Activity (Streptococcus pyogenes [25]) | Activity (Streptococcus pyogenes [27]) | Activity (Staphylococcus aureus [28]) | Activity [30] | Activity (Enterococcus faecalis [32]) | Activity [34] | Activity [40] | Activity (Streptococcus pyogenes [42])
>=3 log10CFU/ml: Activity (Streptococcus pneumoniae [18]) | Activity (Streptococcus pyogenes [20]) | Activity [24] | Activity (Staphylococcus aureus [39])
0.12 µg/mL: MIC (Moraxella catarrhalis) | MIC (Staphylococcus aureus [23]) | MIC (Staphylococcus aureus [26]) | MIC [31] | MIC [33] | MIC (Staphylococcus aureus [35]) | MIC (Streptococcus mitis [36]) | MIC (Staphylococcus aureus [38]) | MIC (Staphylococcus aureus [41])
2 µg/mL: MIC (Enterococcus faecalis [16]) | MIC (Haemophilus influenzae)
0.03 µg/mL: MIC (Enterococcus faecalis [11])
1 µg/mL: MIC (Enterococcus faecium [17])
≤ 8 ng/mL: MIC (Streptococcus mitis [43])
0.015 µg/mL: MIC (Streptococcus pneumoniae [13]) | MIC (Streptococcus pyogenes [15]) | MIC (Streptococcus pneumoniae [44])
8 ng/mL: MIC (Streptococcus pneumoniae [21])
